Shown are actives, neighbours in structure and some others; about 4.9% of the full set was active somewhere.
STAT1 act: increases IFN-gamma driven STAT1 reporter signal. NIH 3T3 STAT1-luciferase reporter, luminescence; 100% = IFN-gamma alone, no compound. activation (% of control), % at 5.5 µM. hit rate 2.6% among 200,000;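 active means activation above the screen-wide mean activation plus 3 SD, cut at about 130% in these data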
NF-kB expr up: raises NF-kB expression in human neuronal cells. NF-kB reporter expression; hits give high values. fold change at 12.5 µM. hit rate 1.6% among 190,000; in the data active means fold change above about 3.3
STAT3 activator: increases IL-6 driven STAT3 reporter signal | U3A cells, IL-6 STAT3-luciferase reporter, luminescence; 100% = signal with IL-6 EC80 alone | activation (% of control), % at 5.6 µM | hit rate 0.91% among 190,000;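 active means activation above the screen-wide mean of compound activation plus 3 SD, cut at about 130% in these data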
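Test system: human U3A cells carrying STAT3-luciferase construct; control set: IL-6-only wells as 100% reference; timing: compound pre-incubation 1 h before IL-6, then 6 h stimulation at 37 °C; also added: IL-6 stimulus at 33 ng/mL final; evaluation: % activation versus median of IL-6-stimulated wells; detection: reporter luminescence signal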
STAT3 blocker: STAT3 signaling inhibition | U3A cells, IL-6 STAT3-luciferase reporter, luminescence; host cell line lacks STAT1 | inhibition, % at 5.5 µM | hit rate 0.89% among 190,000 | AID 862;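 active means inhibition above the mean inhibition across all screened compounds plus 3 SD, cut at about 44% in these data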
STAT1 inh: reduces IFN-gamma driven STAT1 reporter signal | NIH 3T3 STAT1-luciferase reporter, luminescence | inhibition, % at 5.5 µM | hit rate 0.35% among 200,000;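 active means inhibition above a set limit, the mean inhibition across all tested compounds plus 3 SD, cut at about 34% in these data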
APP 5'UTR act: APP 5'UTR luciferase reporter activation; SH-SY5Y APP 5'UTR luciferase reporter, luminescence; zero percent = DMSO vehicle wells; activation, % at 2 µM; hit rate 1% among 190,000; AID 1276;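 active means activation above a set limit, based on mean plus 3 SD of controls, cut at about 140% in these data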
Numbers stand for hits; . = inactive; / = not tested or not shown.

SMILES | STAT1 act | NF-kB expr up | STAT3 activator | STAT3 blocker | STAT1 inh | APP 5'UTR act
COc1ccc(Oc2nc(-c3ccccn3)ncc2OC)cc1 | . | . | . | . | . | .
O=C(Nc1cc2c3c(c1)C1CCCC1CN3CC1CCCC21)c1ccccc1 (configuration not stated) | . | . | . | . | . | .
COC(=O)c1cc(NC(=O)/C=C/c2ccccc2)ccc1O | 133.2 | . | . | . | . | .
CCC(C)c1ccc(S(=O)(=O)N2CCN(C(C)CC(=O)O)CC2)cc1 (configuration not stated) | . | . | . | . | . | .
Cc1csc(NC(=O)c2ccc(S(C)(=O)=O)cc2)n1 | 130 | . | . | . | . | .
O=C(Nc1ccc(N2CCN(C(=O)c3ccc(Cl)cc3)CC2)cc1)c1ccc([N+](=O)[O-])o1 | 139 | . | . | . | . | .
O=C(O)Cn1nnnc1SCC(=O)Nc1ccc(F)cc1F | . | . | . | . | . | .
CCn1c(CNC(=O)c2cccs2)n[nH]c1=S | . | . | . | . | . | .
CCCCC(c1nnnn1CS(=O)(=O)c1ccc(C)cc1)N1CCN(C)CC1 (configuration not stated) | . | . | . | . | . | .
COc1cc(NC(=S)NC(=O)c2ccco2)ccc1NC(=O)C(C)C | . | . | . | . | . | .
Brc1ccc(-c2nnc(-c3ccc4c(c3)OCO4)o2)o1 | . | 3.95 | . | . | . | .
CCc1ccc(/C(C)=N\Nc2ccc([N+](=O)[O-])cc2)cc1 | . | . | . | . | . | .
COc1ccc(NC(=O)c2ccccc2-c2ccccc2)c(C)c1 | . | . | . | . | . | .
CC(C)N(Cc1nccn1C)C(=O)CCc1nnc(CCCc2ccccc2)o1 | 137 | . | . | . | . | .
Cn1[nH]c(C(F)(F)F)c(C=Nc2ccc(Cl)cc2)c1=O | . | . | . | . | . | 182
CCn1ccc(C(=O)Nc2ccccc2Cl)n1 | 138.4 | 4.14 | . | . | . | 162.0
O=C(/C=C1\NCC2c3ccccc3CCN2C1=O)c1ccccc1 (configuration not stated) | . | . | 133.7 | . | . | .
Cn1c(SCc2ccc(C#N)cc2Cl)nc2ccccc21 | 145.2 | 5.32 | . | . | . | 187.1
O=C(CCCOc1ccccc1)N1CCN(c2ccccc2)CC1 | 131 | . | . | . | . | .
CCOC(=O)C1(C)NC(c2ccco2)C2C(=O)N(CC)C(=O)C21 (configuration not stated) | . | . | . | . | . | .
O=C(O)C(=O)/C(=C\c1cccc2ccccc12)c1ccc2ccccc2n1 | . | . | . | . | . | .
c1ccc(CSc2nnc(NC3=NCCCCC3)s2)cc1 | 139.6 | . | . | . | . | .
Cc1ccc(C(=O)Nc2ccc(S(=O)(=O)N3CCOCC3)cc2)cc1 | . | . | . | . | . | .
CC(C)c1ccc(-c2nnn(CCC(=O)O)n2)cc1 | . | . | . | 78 | 48 | .
CC(C)N(CCO)C(=O)CCc1nnc(CCCc2ccccc2)o1 | . | . | . | . | . | .
SMILES | STAT1 act | NF-kB expr up | STAT3 activator | STAT3 blocker | STAT1 inh | APP 5'UTR act
NC(N)=N/N=C/c1ccc(OCc2ccc(Cl)cc2)cc1 | . | 5.98 | . | . | . | .
CCC(=O)N1CCN(c2ccc(NC(=O)c3ccc([N+](=O)[O-])o3)cc2)CC1 | 129 | . | . | . | . | .
O=C(/C=C/N1CCOCC1)c1coc2ccccc12 | 136.0 | . | . | . | . | .
C/C=C/c1ccc(OCCOc2cc(C=O)ccc2OC)c(OC)c1 | 131.0 | . | . | . | . | .
COc1ccc(-c2cnc3c(c2)CCC3(C#N)C#N)cc1 | . | . | . | . | . | .
CCOC(=O)C1(CCCc2ccccc2)CCN(C2CCN(C(C)=O)CC2)CC1 | . | . | . | . | . | .
COc1ccccc1N1C(=O)S/C(=C\c2cc(C)n(C)c2C)C1=O | 137 | . | . | . | . | .
COc1cccc(C(=O)NCc2ccc(-c3nc4ccccc4s3)cc2)c1 | . | . | . | . | . | .
Cc1cc(C(=O)CSc2nncn2C)c(C)n1-c1ccccc1 | . | 4.2 | . | . | . | .
CC(=O)c1cnc2c(-c3ccc(Cl)cc3)cnn2c1C | . | . | . | . | . | .
N/C(=N\OCc1ccccc1)c1nonc1N | 129 | . | . | . | . | .
CS/C(N)=N/N=C/c1ccc([N+](=O)[O-])cc1 | 131 | . | . | . | . | .
O=C(O)CCCNC(=O)Nc1ccccc1 | . | 13.2 | . | . | . | .
Oc1ccccc1OCc1nc2ccccc2s1 | . | 3.4 | . | . | . | 154
O=C(O)/C=C/C(=O)NNC(=O)c1cccc(Br)c1 | . | . | . | . | . | .
CCOC(=O)c1ccc(Nc2ccc([N+](=O)[O-])cn2)cc1 | . | . | . | . | . | .
C/C(=N\Nc1ccc([N+](=O)[O-])cc1)c1ccco1 | 156 | . | . | . | . | .
CCC(=O)N1CCN(c2ccc(NC(=O)c3cc4ccccc4o3)cc2)CC1 | . | . | . | . | . | .
COc1ccc2sc(NC(C)=O)nc2c1 | 136 | . | . | . | . | .
COc1ccc(C2C(C(=O)c3ccccc3)N3c4ccccc4C=CC3C2[N+](=O)[O-])cc1 (configuration not stated) | . | . | 132.9 | . | . | .
COc1ccc(C(=O)Nc2ccccc2C(=O)N/N=C/c2cccc3ccccc23)cc1 | . | 4.2 | . | 80 | 39 | .
CC1=CN2C(=N)/C(=C\c3cn(CCCOc4ccccc4)c4ccccc34)C(=O)N=C2S1 | . | . | . | . | . | .
COc1cc(/C=N/NC(=S)NCc2ccccc2)ccc1OCC#N | . | . | . | . | . | .
N/C(=N\OC(=O)COc1cc(Cl)c(Cl)cc1Cl)c1ccncc1 | 131 | . | . | . | . | .
COC(=O)c1ccccc1NC(=O)Nc1ccc(Br)cn1 | . | . | . | . | . | .
SMILES | STAT1 act | NF-kB expr up | STAT3 activator | STAT3 blocker | STAT1 inh | APP 5'UTR act
CN(C)/C=N/c1sc2c(c1C#N)CCCC2 | . | . | . | . | . | .
C/C(=N\Nc1ncc(Cl)cc1Cl)c1ccc(OC(F)F)cc1 | . | 4.46 | . | . | . | .
NC(=O)c1ccc2nc(NC(=O)c3ccc(N)cc3)sc2c1 | 142 | . | . | . | . | .
CC(=O)n1nc(-c2ccccc2)nc1NCc1ccc(N(C)C)cc1 | 142 | . | . | . | . | .
C/C(=N\OC(=O)c1ccc(Cl)cc1)c1sc(-c2ccccc2)nc1C | . | 4.4 | . | . | . | .
CCOc1cccc(SCc2noc(C(=O)NCC3CCCO3)c2C(=O)O)c1 (configuration not stated) | . | . | . | . | . | .
COC(=O)c1ccc(NC(=O)CCN2CCCCC2)cc1 | . | . | . | . | . | .
COCCn1c(NCc2ccco2)nc2c1c(=O)[nH]c(=O)n2C | . | . | . | . | . | .
O=C(CCNc1ccc(F)c(Cl)c1)c1ccco1 | . | . | . | . | . | .
